Results from ChEMBL document CHEMBL2384906, “Biological activity, design, synthesis and structure activity relationship of some novel derivatives of curcumin containing sulfonamides” (Eur J Med Chem, 2013).
Values after ≈ are worked out from the molar mass of the structure shown. Active and inactive are the calls of the source. The calls are words filed in the database; no cut-off is given here.

Columns and labels:
[1] = test system: Salmonella typhi; test: Antimicrobial activity against Salmonella typhi ATCC 23564 assessed as diameter of inhibition zone at 40 uM after 24 hrs by Kirby -Baur disc diffusion method; assay type: functional; details: Salmonella enterica subsp. enterica serovar Typhi
[2] = test system: Trichoderma viride; test: Antifungal activity against Trichoderma viride MTCC 1107 assessed as zone of inhibition at 40 uM after 48 hrs by disc diffusion method; assay type: functional; details: MTCC 1107, 48 h, read-out: IZ
How it was run: (§1)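 Spores from 4-day potato dextrose agar cultures, suspended in sterile water at 1.5 × 10⁵ CFU/mL. 0.2 mL was spread on potato dextrose agar. 5 mm filter-paper discs soaked with test compound were laid on the lawn. Incubation was 48 h at 28 °C, then the inhibition zone was measured in mm. Fluconazole was the positive control and acetone the negative control.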

[3] = test system: Pseudomonas aeruginosa; test: Antimicrobial activity against Pseudomonas aeruginosa ATCC 15499 after 24 hrs by broth micro serial dilution method; assay type: functional
How it was run: (§2)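 This was broth microdilution in autoclaved Mueller-Hinton broth. 150 µL of compound per well was serially diluted […], and 50 µL of test organism was added. Plates were incubated 24 h at 37 °C and optical density was read.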

[4] = test system: Aspergillus flavus; test: Antifungal activity against Aspergillus flavus MTCC 1021 assessed as zone of inhibition at 80 uM after 48 hrs by disc diffusion method; assay type: functional; how it was run: as §1
[5] = test system: Salmonella typhi; test: Antimicrobial activity against Salmonella typhi ATCC 23564 assessed as diameter of inhibition zone at 20 uM after 24 hrs by Kirby -Baur disc diffusion method; assay type: functional; details: Salmonella enterica subsp. enterica serovar Typhi
[6] = test system: HepG2; test: Cytotoxicity against human HepG2 cells after 24 hrs by MTT assay; assay type: functional, cell-based
How it was run: (§3)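 The MTT assay seeded 5 × 10⁴ cells per well and grew them 24 h in RPMI 1640 with compound at 2.5–200 µM. Medium without cells was the blank and adriamycin the positive control. MTT was added for 4 h at 37 °C, formazan was solubilised, and absorbance was read at 570 nm. IC50 is the concentration that cuts viability 50% against untreated cells.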

[7] = test system: Aspergillus flavus; test: Antifungal activity against Aspergillus flavus MTCC 1021 after 48 hrs; assay type: functional
[8] = test system: Curvularia lunata; test: Antifungal activity against Curvularia lunata MTCC 581 after 48 hrs; assay type: functional; details: MTCC 581, 48 h
[9] = test system: Escherichia coli; test: Antimicrobial activity against Escherichia coli ATCC 35218 assessed as diameter of inhibition zone at 40 uM after 24 hrs by Kirby -Baur disc diffusion method; assay type: functional; details: ATCC 35218, 24 h, read-out: DIZ
How it was run: (§4)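 Kirby-Bauer disc diffusion was used. Acetone stocks (160 µM) were serially doubled down to 80, 40 and 20 µM. 4 µL of each went onto 5 mm sterile paper discs, which were dried 30 min at 50 °C. Inoculum was 1.5 × 10⁸ CFU/mL diluted to 3 × 10² CFU/mL, and 50 µL was spread on Mueller-Hinton agar. After 24 h at 37 °C the inhibition-zone diameter was measured. Ciprofloxacin served as positive control.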

[10] = test system: Bacillus cereus; test: Antimicrobial activity against Bacillus cereus MTCC 7350 assessed as diameter of inhibition zone at 80 uM after 24 hrs by Kirby -Baur disc diffusion method; assay type: functional; how it was run: as §4
[11] = test system: Trichoderma viride; test: Antifungal activity against Trichoderma viride MTCC 1107 after 48 hrs; assay type: functional; details: MTCC 1107, 48 h
[12] = test system: Aspergillus niger; test: Antifungal activity against Aspergillus niger MTCC 1108 assessed as zone of inhibition at 80 uM after 48 hrs by disc diffusion method; assay type: functional; how it was run: as §1
[13] = test system: Salmonella typhi; test: Antimicrobial activity against Salmonella typhi ATCC 23564 after 24 hrs by broth micro serial dilution method; assay type: functional, Salmonella enterica subsp. enterica serovar Typhi
[14] = test system: Mus musculus; test: Antiinflammatory activity in mouse assessed as inhibition of carrageenan-induced increase in paw volume at 200 mg/kg administered 1 hr prior to carrageenan challenge measured after 3 hrs relative to control; assay type: functional
How it was run: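 Mice were fasted 2 h and placed in groups of five. Controls received saline i.p. Phenylbutazone was given at 100 mg/kg i.p., curcumin at 200 mg/kg i.p., and derivatives at 200 mg/kg. After 1 h, 0.1 mL of 1% carrageenan in saline was injected subplantar into the right hind paw. Paw volume was followed by plethysmometer for 3 h, and % inhibition was calculated as (Vc − Vt)/Vc × 100.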

[15] = test system: Escherichia coli; test: Antimicrobial activity against Escherichia coli ATCC 35218 assessed as diameter of inhibition zone at 20 uM after 24 hrs by Kirby -Baur disc diffusion method; assay type: functional; details: ATCC 35218, 24 h, read-out: DIZ; how it was run: as §4
[16] = test system: Staphylococcus aureus; test: Antimicrobial activity against Staphylococcus aureus ATCC 11632 after 24 hrs by broth micro serial dilution method; assay type: functional; how it was run: as §2
[17] = test system: Aspergillus niger; test: Antifungal activity against Aspergillus niger MTCC 1108 after 48 hrs; assay type: functional
[18] = test system: QG-56; test: Cytotoxicity against human QG56 cells after 24 hrs by MTT assay; assay type: functional, cell-based; how it was run: as §3
[19] = test system: Curvularia lunata; test: Antifungal activity against Curvularia lunata MTCC 581 assessed as zone of inhibition at 80 uM after 48 hrs by disc diffusion method; assay type: functional; details: MTCC 581, 48 h, read-out: IZ; how it was run: as §1
[20] = test system: Trichoderma viride; test: Antifungal activity against Trichoderma viride MTCC 1107 assessed as zone of inhibition at 80 uM after 48 hrs by disc diffusion method; assay type: functional; details: MTCC 1107, 48 h, read-out: IZ; how it was run: as §1
[21] = test system: Escherichia coli; test: Antimicrobial activity against Escherichia coli ATCC 35218 after 24 hrs by broth micro serial dilution method; assay type: functional; how it was run: as §2
[22] = test system: Salmonella typhi; test: Antimicrobial activity against Salmonella typhi ATCC 23564 assessed as diameter of inhibition zone at 80 uM after 24 hrs by Kirby -Baur disc diffusion method; assay type: functional, Salmonella enterica subsp. enterica serovar Typhi; details: for diameter of the inhibition zone (DIZ): Salmonella enterica subsp. enterica serovar Typhi
[23] = test system: HCT-116; test: Cytotoxicity against human HCT116 cells after 24 hrs by MTT assay; assay type: functional, cell-based; how it was run: as §3
[24] = test system: Curvularia lunata; test: Antifungal activity against Curvularia lunata MTCC 581 assessed as zone of inhibition at 40 uM after 48 hrs by disc diffusion method; assay type: functional; details: MTCC 581, 48 h, read-out: IZ; how it was run: as §1
[25] = test system: Trichoderma viride; test: Antifungal activity against Trichoderma viride MTCC 1107 assessed as zone of inhibition at 20 uM after 48 hrs by disc diffusion method; assay type: functional; how it was run: as §1
[26] = test system: Escherichia coli; test: Antimicrobial activity against Escherichia coli ATCC 35218 assessed as diameter of inhibition zone at 80 uM after 24 hrs by Kirby -Baur disc diffusion method; assay type: functional; how it was run: as §4
[27] = test system: Curvularia lunata; test: Antifungal activity against Curvularia lunata MTCC 581 assessed as zone of inhibition at 20 uM after 48 hrs by disc diffusion method; assay type: functional; how it was run: as §1
[28] = test system: Bacillus cereus; test: Antimicrobial activity against Bacillus cereus MTCC 7350 after 24 hrs by broth micro serial dilution method; assay type: functional; how it was run: as §2
[29] = test system: Pseudomonas aeruginosa; test: Antimicrobial activity against Pseudomonas aeruginosa ATCC 15499 assessed as diameter of inhibition zone at 80 uM after 24 hrs by Kirby -Baur disc diffusion method; assay type: functional; how it was run: as §4
[30] = test system: HeLa; test: Cytotoxicity against human HeLa cells after 24 hrs by MTT assay; assay type: functional, cell-based; how it was run: as §3
[31] = test system: Staphylococcus aureus; test: Antimicrobial activity against Staphylococcus aureus ATCC 11632 assessed as diameter of inhibition zone at 80 uM after 24 hrs by Kirby -Baur disc diffusion method; assay type: functional; how it was run: as §4
[32] = Salmonella enterica, ATCC 23564, 24 h
[33] = Salmonella enterica subsp. enterica serovar Typhi

Structure (SMILES)	zone of inhibition at 40 µM [2] [mm]	MIC ([3]; ATCC 15499, 24 h) [µM]	inhibition zone (IZ) [4]	IC50 [6]	MIC [7]	MIC [8] [µM]	diameter of the inhibition zone (DIZ) [10]	MIC [11] [µM]	inhibition zone (IZ) [12]	MIC [13, 32] [µM]	inhibition in vivo at 200 mg/kg [14] [%]	MIC [16]	MIC [17]	MIC ([21]; ATCC 35218, 24 h) [µM]	MIC [28]	diameter of the inhibition zone (DIZ) [29]	diameter of the inhibition zone (DIZ) [31]	diameter of the inhibition zone (DIZ) [22]	diameter of the inhibition zone (DIZ) [26]	MIC [3]	other results
COc1cc(/C=C/c2nn(-c3ccccc3)c(/C=C/c3ccc(O)c(OC)c3)c2/N=N/c2ccc(S(=O)(=O)Nc3ccccn3)cc2)ccc1O	13	> 80	inactive	Not Active	inactive	40 (≈ 28 µg/mL)	inactive	40 (≈ 28 µg/mL)	inactive	> 80	20.9	inactive	inactive	> 80	inactive	inactive	inactive	–	–	–	diameter of the inhibition zone (DIZ) [1]: inactive; diameter of the inhibition zone (DIZ) [5]: inactive; zone of inhibition at 40 µM [9]: 9 mm; zone of inhibition at 20 µM [15]: 7 mm; IC50 [18]: 100 µM; zone of inhibition at 80 µM [19]: 17 mm; zone of inhibition at 80 µM [20]: 17 mm; zone of inhibition at 80 µM ([22]; Salmonella enterica, ATCC 23564, 24 h, read-out: DIZ): 9 mm; IC50 [23]: Not Active; zone of inhibition at 40 µM [24]: 13 mm; zone of inhibition at 20 µM ([25]; MTCC 1107, 48 h, read-out: IZ): 10 mm; zone of inhibition at 80 µM ([26]; ATCC 35218, 24 h, read-out: DIZ): 10 mm; zone of inhibition at 20 µM ([27]; MTCC 581, 48 h, read-out: IZ): 10 mm; IC50 [30]: 50 µM
COc1ccc(NS(=O)(=O)c2ccc(N)cc2)nn1 [SULFAMETHOXYPYRIDAZINE]	–	> 160	–	–	–	–	inactive	–	–	> 160	–	–	–	> 160	–	inactive	inactive	inactive	inactive	–	MIC ([16]; ATCC 11632, 24 h): > 80 µM; MIC ([28]; MTCC 7350, 24 h): > 160 µM
Cc1cc(C)nc(NS(=O)(=O)c2ccc(N)cc2)n1 [SULFAMETHAZINE]	–	–	–	–	–	–	inactive	–	–	> 160	–	inactive	–	> 160	inactive	inactive	inactive	inactive	inactive	inactive	–
COc1cc(/C=C/c2nn(-c3ccccc3)c(/C=C/c3ccc(O)c(OC)c3)c2/N=N/c2ccc(S(N)(=O)=O)cc2)ccc1O	10	–	inactive	Not Active	inactive	> 80	inactive	80 (≈ 49.9 µg/mL)	inactive	–	22.5	inactive	inactive	–	inactive	inactive	inactive	inactive	inactive	inactive	MIC [13, 33]: inactive; IC50 [18]: > 100 µM; zone of inhibition at 80 µM [19]: 11 mm; zone of inhibition at 80 µM [20]: 11 mm; MIC [21]: inactive; IC50 [23]: Not Active; zone of inhibition at 40 µM [24]: 10 mm; inhibition zone (IZ) [25]: inactive; inhibition zone (IZ) [27]: inactive; IC50 [30]: > 100 µM
Nc1ccc(S(=O)(=O)Nc2ccccn2)cc1 [SULFAPYRIDINE]	–	–	–	–	–	–	inactive	–	–	–	–	inactive	–	> 160	inactive	inactive	inactive	inactive	inactive	inactive	MIC [13, 33]: inactive
